Legend:
Assay type in all cases: functional
[1] = tested on: HOP-92; experiment: Antiproliferative activity against human HOP92 cells after 48 hrs by sulforhodamine B assay; conditions: HOP-92, 48 h
Outline: (§1)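 NCI 60-cell-line panel covering nine cancer types (leukemia, non-small cell lung, colon, CNS, melanoma, ovarian, renal, prostate, breast). Compounds were first tested at a single dose, then in a five-dose screen (series starting 0.01, 0.1 …) if they met NCI threshold criteria. Reported per line: GI50 (molar concentration inhibiting 50% net growth), TGI (total growth inhibition) and LC50 (50% net cell death).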

[2] = tested on: SK-MEL-2; experiment: Antiproliferative activity against human SK-MEL-2 cells after 48 hrs by sulforhodamine B assay; conditions: SK-MEL-2, 48 h; outline: as §1
[3] = tested on: KM12; experiment: Antiproliferative activity against human KM12 cells after 48 hrs by sulforhodamine B assay; conditions: KM12, 48 h; outline: as §1
[4] = tested on: OVCAR-5; experiment: Antiproliferative activity against human OVCAR5 cells after 48 hrs by sulforhodamine B assay; conditions: OVCAR-5, 48 h; outline: as §1
[5] = tested on: M14; experiment: Antiproliferative activity against human M14 cells after 48 hrs by sulforhodamine B assay; conditions: M14, 48 h; outline: as §1
[6] = tested on: CAKI-1; experiment: Antiproliferative activity against human Caki1 cells after 48 hrs by sulforhodamine B assay; conditions: CAKI-1, 48 h; outline: as §1
[7] = tested on: SN12C; experiment: Antiproliferative activity against human SN12C cells after 48 hrs by sulforhodamine B assay; outline: as §1
[8] = tested on: UACC-257; experiment: Antiproliferative activity against human UACC257 cells after 48 hrs by sulforhodamine B assay; conditions: UACC-257, 48 h
Outline: (§2)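 NCI 60-cell-line panel screen: single dose 10 µM first, then 5-dose testing (0.01, 0.1, … molar series). For each line, GI50 is the molar concentration giving 50% inhibition of net cell growth, TGI gives total inhibition of net growth, and LC50 gives 50% net cell death. Method follows the NCI DTP protocol.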

[9] = tested on: SNB-19; experiment: Antiproliferative activity against human SNB19 cells after 48 hrs by sulforhodamine B assay; conditions: SNB-19, 48 h; outline: as §1
[10] = tested on: NCI-H522; experiment: Antiproliferative activity against human NCI-H522 cells after 48 hrs by sulforhodamine B assay; conditions: NCI-H522, 48 h; outline: as §1
[11] = tested on: SNB-75; experiment: Antiproliferative activity against human SNB75 cells after 48 hrs by sulforhodamine B assay; conditions: SNB-75, 48 h; outline: as §1
[12] = tested on: K562; experiment: Antiproliferative activity against human K562 cells after 48 hrs by sulforhodamine B assay; conditions: K562, 48 h; outline: as §1
[13] = tested on: UO-31; experiment: Antiproliferative activity against human UO31 cells after 48 hrs by sulforhodamine B assay; conditions: UO-31, 48 h; outline: as §2
[14] = tested on: NCI-H322M; experiment: Antiproliferative activity against human NCI-H322M cells after 48 hrs by sulforhodamine B assay; outline: as §1
[15] = tested on: Malme-3M; experiment: Antiproliferative activity against human MALME-3M cells after 48 hrs by sulforhodamine B assay; outline: as §1
[16] = tested on: NCI-H226; experiment: Antiproliferative activity against human NCI-H226 cells after 48 hrs by sulforhodamine B assay; conditions: NCI-H226, 48 h; outline: as §1
[17] = tested on: A498; experiment: Antiproliferative activity against human A498 cells after 48 hrs by sulforhodamine B assay; conditions: A498, 48 h; outline: as §1
[18] = tested on: COLO 205; experiment: Antiproliferative activity against human COLO205 cells after 48 hrs by sulforhodamine B assay; conditions: COLO 205, 48 h; outline: as §1
[19] = tested on: HCC 2998; experiment: Antiproliferative activity against human HCC2998 cells after 48 hrs by sulforhodamine B assay; conditions: HCC 2998, 48 h; outline: as §1
[20] = tested on: OVCAR-8; experiment: Antiproliferative activity against human OVCAR8 cells after 48 hrs by sulforhodamine B assay; conditions: OVCAR-8, 48 h; outline: as §1
[21] = tested on: RXF 393; experiment: Antiproliferative activity against human RXF393 cells after 48 hrs by sulforhodamine B assay; conditions: RXF 393, 48 h; outline: as §1
[22] = tested on: SK-OV-3; experiment: Antiproliferative activity against human SKOV3 cells after 48 hrs by sulforhodamine B assay; conditions: SK-OV-3, 48 h; outline: as §1
[23] = tested on: SF-268; experiment: Antiproliferative activity against human SF268 cells after 48 hrs by sulforhodamine B assay; conditions: SF-268, 48 h; outline: as §1
[24] = tested on: HCT-116; experiment: Antiproliferative activity against human HCT116 cells after 48 hrs by sulforhodamine B assay; conditions: HCT-116, 48 h; outline: as §1
[25] = Antiproliferative activity against human […] cells after 48 hrs by sulforhodamine B assay; outline: as §1
[26] = tested on: NCI-H23; experiment: Antiproliferative activity against human NCI-H23 cells after 48 hrs by sulforhodamine B assay; conditions: NCI-H23, 48 h; outline: as §1
[27] = tested on: HCT-15; experiment: Antiproliferative activity against human HCT15 cells after 48 hrs by sulforhodamine B assay; conditions: HCT-15, 48 h; outline: as §1
[28] = tested on: ACHN; experiment: Antiproliferative activity against human ACHN cells after 48 hrs by sulforhodamine B assay; outline: as §1
[29] = tested on: OVCAR-3; experiment: Antiproliferative activity against human OVCAR3 cells after 48 hrs by sulforhodamine B assay; conditions: OVCAR-3, 48 h; outline: as §1
[30] = tested on: OVCAR-4; experiment: Antiproliferative activity against human OVCAR4 cells after 48 hrs by sulforhodamine B assay; conditions: OVCAR-4, 48 h; outline: as §1
[31] = tested on: MOLT-4; experiment: Antiproliferative activity against human MOLT4 cells after 48 hrs by sulforhodamine B assay; conditions: MOLT-4, 48 h; outline: as §1
[32] = read-out: LC50 (the source's name)

## Nc1nn(C(=O)Nc2ccc(Cc3ccccc3)cc2)c2ccc(Cl)cc12
[1]
  GI50: 10.7 µM
  LC50: > 100 µM
  TGI: 33.7 µM
[2]
  GI50: 33.6 µM
  TGI: > 100 µM
[2]; [32]
  CC50: > 100 µM
[3]
  GI50: 0.0726 µM
  TGI: > 100 µM
[3]; [32]
  CC50: > 100 µM
[4]
  GI50: 18.8 µM
  TGI: > 100 µM
[4]; [32]
  CC50: > 100 µM
[5]
  GI50: 0.0888 µM
  TGI: 14 µM
[5]; [32]
  CC50: > 100 µM
[6]
  GI50: 0.217 µM
  TGI: > 100 µM
[6]; [32]
  CC50: > 100 µM
[7]
  GI50: 14.6 µM
  TGI: 42.9 µM
[7]; [32]
  CC50: > 100 µM
[8]
  GI50: 4.92 µM
  TGI: > 100 µM
[8]; [32]
  CC50: > 100 µM
[9]
  GI50: 14.6 µM
  TGI: 43.3 µM
[9]; [32]
  CC50: > 100 µM
[10]
  GI50: 15.6 µM
  LC50 (concentration causing 50% net cell death): > 100 µM
  TGI: > 100 µM
[11]
  GI50: 14 µM
  LC50 (concentration causing 50% net cell death): 74.5 µM
  TGI: 32.3 µM
[12]
  GI50: 0.0357 µM
  LC50 (concentration causing 50% net cell death): > 100 µM
  TGI: 14.7 µM
[13]
  GI50: 3.12 µM
  TGI: 84.5 µM
[13]; [32]
  CC50: > 100 µM
[14]
  GI50: 18.2 µM
  TGI: > 100 µM
[14]; [32]
  CC50: > 100 µM
[15]
  GI50: 6.69 µM
  LC50 (concentration causing 50% net cell death): > 100 µM
  TGI: 54.8 µM
[16]
  GI50: 15.4 µM
  TGI: 66.7 µM
[16]; [32]
  CC50: > 100 µM
[17]
  GI50: 16.1 µM
  TGI: 60.7 µM
[17]; [32]
  CC50: > 100 µM
[18]
  GI50: 0.588 µM
  LC50 (concentration causing 50% net cell death): > 100 µM
  TGI: 23.8 µM
[19]
  GI50: 0.238 µM
  TGI: 1.53 µM
[19]; [32]
  CC50: > 100 µM
[20]
  GI50: 14.9 µM
  TGI: > 100 µM
[20]; [32]
  CC50: > 100 µM
[21]
  GI50: 13.5 µM
  TGI: 31.5 µM
[21]; [32]
  CC50: 73.4 µM
[22]
  GI50: 15.8 µM
  TGI: 50.5 µM
[22]; [32]
  CC50: > 100 µM
[23]
  GI50: 13 µM
  TGI: 47.7 µM
[23]; [32]
  CC50: > 100 µM
[24]
  GI50: 0.467 µM
  LC50 (concentration causing 50% net cell death): 77.2 µM
  TGI: 25.1 µM
[25]
  GI50: 2.58 µM
  TGI: 46.5 µM
[25]; [32]
  CC50: > 100 µM
[26]
  GI50: 5.34 µM
  TGI: 68.4 µM
[26]; [32]
  CC50: > 100 µM
[27]
  GI50: 0.0458 µM
  LC50 (concentration causing 50% net cell death): > 100 µM
  TGI: > 100 µM
[28]
  GI50: 0.0468 µM
  TGI: 17.4 µM
[28]; [32]
  CC50: > 100 µM
[29]
  GI50: 6.66 µM
  TGI: 20.8 µM
[29]; [32]
  CC50: 48.2 µM
[30]
  GI50: 5.73 µM
  TGI: 34.3 µM
[30]; [32]
  CC50: > 100 µM
[31]
  GI50: 2.41 µM
  TGI: 55.3 µM
[31]; [32]
  CC50: > 100 µM

Source: ChEMBL document CHEMBL1649392, “Synthesis of substituted 3-amino-N-phenyl-1H-indazole-1-carboxamides endowed with antiproliferative activity” (Eur J Med Chem, 2011)
